Experimental data from different studies.
Lines come from different studies, so protocols differ.
Target: Cyclin-dependent kinase-like 1 (CDKL1, Homo sapiens, UniProt Q00532)

CC(=O)Nc1c(C(C)=O)c(=O)n(C)c2nc(-c3ccc(Cl)cc3Cl)c(-c3ccc(Cl)cc3)cc12
remaining binding (cell-free assay; competition with immobilised ligand; 1 µM): 100%

COc1cnc(Nc2cccc(S(N)(=O)=O)c2)nc1N1CCN(c2ccccc2)C(=O)C1
remaining binding (binding; competition with immobilised ligand; 1 µM): 92%

O=C(Nc1c[nH]nc1C(=O)NC1CCNCC1)c1cc(F)cc(F)c1
remaining binding (binding; competition with immobilised ligand; 1 µM): 95%

c1ccc(N2CCN(Cc3nc4ccccc4[nH]3)CC2)nc1
remaining binding (binding; competition with immobilised ligand; 1 µM): 78%

O=C(NCCCN1CCOCC1)c1ccc(Nc2ncc(Cl)c(-c3ccc(Cl)s3)n2)cc1
remaining binding (binding; competition with immobilised ligand; 1 µM): 36%

COc1cnc(Nc2cccc(S(N)(=O)=O)c2)nc1N1CCN(c2ccccc2)CC1
remaining binding (binding; competition with immobilised ligand; 1 µM): 86%

COc1ncc2cc3ccccc3nc2c1C#N
remaining binding (binding; competition with immobilised ligand; 5 µM): 100%

O=C1NC(c2ccccn2)Sc2ccccc21 (centres unmarked)
remaining binding (cell-free assay; competition with immobilised ligand; 1 µM): 75%

CN(CCCC(F)(F)F)c1nccc(-c2cnn3ncccc23)n1
remaining binding (binding; 1 µM): 83%

O=C(c1ccc(Nc2nccc(-c3cc4ccccc4s3)n2)cc1)N1CCC(N2CCCC2)CC1
remaining binding (binding; competition with immobilised ligand; 1 µM): 71%

c1cnn2ncc(-c3ccnc(N4CCC45COC5)n3)c2c1
remaining binding (binding; 1 µM): 59%

CNCc1ccccc1-c1csc([C@@H](C)Nc2nc(C)nc3cc(OC)c(OC)cc23)c1
remaining binding (cell-free assay; competition with immobilised ligand; 1 µM): 93%

COc1ccnn2ncc(-c3ccnc(N(C)C)n3)c12
remaining binding (binding; 1 µM): 87%

CNC(=O)Nc1ccc2c(c1)CC[C@@]21OC(=O)N(CC(=O)N(Cc2ccc(F)cc2)[C@@H](C)C(F)(F)F)C1=O
remaining binding (binding; competition with immobilised ligand; 1 µM): 86%

F[C@@H]1CCN(c2nccc(-c3cnn4ncccc34)n2)C1
remaining binding (binding; 1 µM): 89%

C=CC(=O)N1CCC(C(=O)NCC(=O)N2CCN(c3nc(-c4cnc(N)nc4C(F)F)nc(N4CCOCC4)n3)CC2)CC1
remaining binding (binding; competition with immobilised ligand; 1 µM): 90%

C[C@H]1CCN(c2nccc(-c3cnn4ncccc34)n2)C1
remaining binding (binding; 1 µM): 62%

O=C(c1ccc(Nc2ncc(Cl)c(-c3ccc(Cl)s3)n2)cc1)N1CCC(N2CCCC2)CC1
remaining binding (binding; competition with immobilised ligand; 1 µM): 32%

N#Cc1ccc(Nc2ccc3[nH]c(=O)[nH]c3c2)c(Cl)c1
remaining binding (binding; competition with immobilised ligand; 1 µM): 84%

N[C@H]1CCN(c2nccc(-c3cnn4ncccc34)n2)C1
remaining binding (binding; 1 µM): 80%
